Source: PubChem (The Scripps Research Institute Molecular Screening Center)
M4 ag = human M4 muscarinic receptor agonists, primary screen, CHO-K1 cells, Fluo-8 calcium fluorescence | CHO-K1 hM4/Gqi5; vehicle 0%, full acetylcholine response 100% | Muscarinic acetylcholine receptor M4 (Homo sapiens), P08173 | 0.14% of 360,000 active | activation, % at 3 µM | AID 624127, 2012;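 active means activation above the run mean over all test wells plus 3 SD, cut at about 32% in these data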;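 further: peak over basal fluorescence ratio per well then scaled between controls; 0% = DMSO wells and 100% = acetylcholine at EC100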
Target sequence (P08173 whole entry, looked up): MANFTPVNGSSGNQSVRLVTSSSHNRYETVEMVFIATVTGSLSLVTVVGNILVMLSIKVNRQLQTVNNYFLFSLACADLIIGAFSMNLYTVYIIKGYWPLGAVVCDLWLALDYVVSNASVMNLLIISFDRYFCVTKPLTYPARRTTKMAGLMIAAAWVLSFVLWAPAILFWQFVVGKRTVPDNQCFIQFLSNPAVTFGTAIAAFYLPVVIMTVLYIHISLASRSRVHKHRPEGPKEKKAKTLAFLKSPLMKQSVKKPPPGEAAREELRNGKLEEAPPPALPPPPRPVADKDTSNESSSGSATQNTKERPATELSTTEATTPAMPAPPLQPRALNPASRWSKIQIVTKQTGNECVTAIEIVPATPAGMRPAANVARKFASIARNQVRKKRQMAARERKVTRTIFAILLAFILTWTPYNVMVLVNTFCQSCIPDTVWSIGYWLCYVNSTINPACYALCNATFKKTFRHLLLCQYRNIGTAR
M5 antag = human M5 muscarinic receptor antagonists, primary screen, CHO cells, Fluo-8 calcium fluorescence. 0.59% of 360,000 active. Muscarinic acetylcholine receptor M5 (Homo sapiens), P08912. inhibition, % at 3 µM. AID 624040, 2012. CHO-hM5 cells, ACh EC80;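 active means inhibition above a per-plate cutoff, the mean of that plate's test compounds plus 3 SD, cut at about 27% in these data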;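 further: 0% = acetylcholine EC80 with DMSO and 100% = DMSO without agonist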
M4 antag = human M4 muscarinic receptor antagonists, primary screen, CHO cells, Fluo-8 calcium fluorescence; inhibition, % at 3 µM; 0.73% of 360,000 active; CHO-hM4 cells, ACh EC80;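 active means inhibition above its plate's cutoff, the mean inhibition of sample wells plus 3 SD, cut at about 27% in these data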;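 further: 0% = acetylcholine EC80 with DMSO and 100% = DMSO without agonist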
CHRM5 PAM = human M5 muscarinic receptor positive allosteric modulators, primary screen, CHO-K1 cells, Fluo-8 calcium fluorescence; Muscarinic acetylcholine receptor M5 (Homo sapiens), P08912; CHO-K1 hM5, ACh EC20 PAM; 0% = ACh EC20, 100% = ACh EC100; activation, % at 3 µM; 0.3% of 360,000 active; AID 624038, 2012;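 active means activation above the run cutoff, the mean activation of all test compounds plus 3 SD, cut at about 18% in these data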
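Assay system – human M5 receptor in CHO-K1 cells · Read-out – % activation, ACh-normalized · Technique – Fluo-8 calcium fluorescence · Dosing – single-point, 3 µM nominal · Incubation – Fluo-8 loading 80 min at 37 °C plus 30 min room temperature · Repeats – singlicate, one well per test compound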
M5 ag = human M5 muscarinic receptor agonists, primary screen, CHO-K1 cells, Fluo-8 calcium fluorescence | Muscarinic acetylcholine receptor M5 (Homo sapiens), P08912 | CHO-K1 hM5 cells; 0% DMSO wells, 100% maximal acetylcholine response | activation, % at 3 µM | 0.19% of 360,000 active | AID 624037, 2012;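 active means activation above the run's mean over test compounds plus 3 SD, cut at about 23% in these data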;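 further: signal is peak over basal fluorescence ratio across the kinetic read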
M4 PAM = human M4 muscarinic receptor positive allosteric modulators, primary screen, CHO-K1 cells, Fluo-8 calcium fluorescence; CHO-K1 hM4/Gqi5, ACh EC20; 0% = ACh EC20, 100% = maximal ACh; 0.4% of 360,000 active; activation, % at 3 µM; AID 624126, 2012; Muscarinic acetylcholine receptor M4 (Homo sapiens), P08173;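 active means activation above its plate's cutoff, the mean activation of sample wells plus 3 SD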
The depositor's hits bear a star. Rows were chosen to be rich in hits. Some 1.9% of all compounds tested hit in one or more screens of this group.

SMILES	M4 ag	M5 antag	M4 antag	CHRM5 PAM	M5 ag	M4 PAM
CCOC(=O)CN(C(=O)CSc1nnc(CNc2ccc(F)cc2)n1C)c1ccccc1	1	-8	-1	11	-5	18*
Cc1ccc(C2=NNC(C(O)C(O)C(O)CO)S2)cc1 (centres undefined)	0	9	3	30*	-1	-3
CC(=O)c1cccc(NC(=O)/C(=C\c2cccnc2)NC(=O)c2ccccc2)c1	0	13	29*	-3	0	-12
Cn1ccnc1C1CCCCN1Cc1nc(Cc2ccccc2F)no1 (centres undefined)	11	22	83*	-34	-14	-27
CC1CC(C)CN(CCCNC(=O)CCNC(=O)Cn2ccc3ccccc3c2=O)C1 (centres undefined)	1	-2	-9	0	-3	9
COC(=O)C1=CN(c2ccc(OC)cc2)C=C(C(=O)OC)C1c1ccc([N+](=O)[O-])cc1	0	-3	-9	11	-7	20*
CC(C)(C)c1ccc(C(=O)NCC2CCCN2S(=O)(=O)c2ccccc2)cc1 (centres undefined)	5	2	-16	-8	0	4
O=C(CCCC(=O)N1CCCC1)N1CCCC1	0	-6	-12	3	-4	6
CCC(C)Nc1nc(-c2ccccn2)nc2ccccc12 (centres undefined)	9	-16	-18	6	-4	22*
CC[C@H](C)C1OC(=O)[C@@H](C)[C@@H](CC)NC(=O)[C@H](C)N(C)C(=O)C(C)(C)C(=O)C(C)NC(=O)[C@H](Cc2ccc(OC)cc2)N(C)C(=O)[C@H](C(C)C)N(C)C(=O)CNC(=O)[C@H](CC(C)C)N(C)C(=O)CNC1=O (some centres undefined)	0	-7	-17	13	3	23*
Cc1cc(C)cc(CC(=O)N2CCC2(C)C(=O)NS(=O)(=O)c2ccccc2Cl)c1 (centres undefined)	0	7	-5	-2	2	-2
S=C(Nc1ccc(Cl)c(Cl)c1)NC1CCN(Cc2ccccc2)CC1	46*	33*	38*	-14	19	3
Oc1cc2c(cc1O)[C@H]1c3ccc(O)c(O)c3OC[C@@]1(O)C2	0	5	6	4	2	0
COCCCn1c(=O)c2sccc2n(Cc2ccccc2C)c1=O	0	4	4	-4	0	-1
Cc1sc2nc(CN3CCCC3)nc(N3CCN(C(=O)c4ccco4)CC3)c2c1C	2	-4	0	9	-4	-6
COc1cc(OC)cc(C(=O)NC2CCCN(Cc3ccc(Cl)cc3)C2)c1 (centres undefined)	1	-2	-1	1	-3	-4
Cc1cc(C)c(C)c(S(=O)(=O)N2CCC(C(=O)N3CC(C)CC(C)C3)CC2)c1C (centres undefined)	0	6	-5	-6	-4	20*
COc1ccc(C(=O)/C=C2/C(=O)Nc3ccccc32)cc1OC	6	3	-13	5	8	-8
O=C(Nc1ccc(Br)c(C(F)(F)F)c1)c1ccccc1	7	10	0	-16	-3	-10
CCc1ccc(S(=O)(=O)Nc2cc3c(cc2C)n(C)c(=O)n3C)cc1	14	0	1	-7	3	-2
O=C(COC(=O)c1ccccc1C(=O)OCC(=O)NCCc1c[nH]c2ccccc12)NCCc1c[nH]c2ccccc12	21	32*	43*	-38	0	-10
C=CCNC(=O)CSc1nnc(-c2ccccn2)n1Cc1ccccc1	1	-4	2	22*	-3	11
COc1c(S(=O)(=O)N2CCN(C)CC2)ccc(Cl)c1Cl	1	15	5	-2	2	-4
CCOC(=O)C(=O)c1cn(C2OCC(OC(C)=O)C(OC(C)=O)C2OC(C)=O)c2ccccc12 (centres undefined)	2	-6	-4	4	-1	22*
CCN1/C(=C/C(C)=O)Sc2ccc(OC)cc21	-1	1	1	13	-8	6
SMILES	M4 ag	M5 antag	M4 antag	CHRM5 PAM	M5 ag	M4 PAM
Cc1ccc(C)c(NC(=O)CN(C)C(C)C(=O)N2CC(C)CC(C)C2)c1 (centres undefined)	2	-21	-12	19*	-3	16
CCCOC(=O)C1=C(C)OC23OC(N)=C(C#N)C12C(=O)c1ccccc13 (centres undefined)	0	7	34*	-12	-2	-16
CNC[C@@H]1Oc2cc(Br)ccc2S(=O)(=O)N([C@@H](C)CO)C[C@@H]1C	1	0	48*	1	0	-13
COc1ccc(S(=O)(=O)N(C)C[C@@H]2OCc3cn(nn3)CCCC(=O)N([C@@H](C)CO)C[C@H]2C)cc1	0	-5	-8	-5	0	2
CCCCn1c(N)c(N(CCC(C)C)C(=O)COC(=O)c2ccc3ccccc3c2)c(=O)[nH]c1=O	1	-10	-18	6	2	23*
CCNc1nc(N2CCCC2)nc(N2CCCC2)n1	0	2	4	0	-7	-8
O=C(CSc1nc(O)cc(=O)n1-c1ccccc1)Nc1ccc2c3c(cccc13)CC2	1	-4	-12	8	0	20*
O=C1C(Cl)=C(Nc2ccc(O)cc2)C(=O)c2ccccc21	-2	41*	64*	-26	-19	-24
Fc1cccc(Cc2c(-c3ccco3)nc3ccc(Br)cn23)c1	1	3	1	8	1	-1
CCOC(=O)C1=NN(c2ccccc2)C2C(=O)N(c3ccccc3OC)C(=O)C12 (centres undefined)	1	27*	7	-13	-2	-1
COc1cccc(CC(Cc2nc3ccccc3[nH]2)c2nc3ccccc3[nH]2)c1 (centres undefined)	14	17	2	-17	-4	-7
COc1ccc(N2C(=O)CSC2c2ccc(F)c(F)c2)cc1 (centres undefined)	1	4	12	-7	-9	-9
CCC1Sc2ccc(S(=O)(=O)Nc3ccc(OC)c(OC)c3)cc2NC1=O (centres undefined)	16	31*	6	-15	3	-5
COc1ccc(C(=O)Nc2c(N)nc(SCC(=O)c3ccccc3)[nH]c2=O)cc1	1	10	3	-4	-5	0
CC(=O)Nc1ccc(NC(=O)CNC(=O)c2sc3ccccc3c2Cl)cc1	0	3	-8	1	3	6
COC(=O)c1ccc2c(c1)C(C)(C)C(/C=C/c1ccc(OC)c(OC)c1OC)=[N+]2C	1	-2	32*	-7	-5	-9
O=Cc1ccccc1Oc1ccccc1	0	-1	1	4	2	1
